Reference: ChEMBL document CHEMBL1157808, “Synthesis and biological evaluation of phenolic 4,5-dihydroisoxazoles and 3-hydroxy ketones as estrogen receptor alpha and beta agonists” (Bioorg Med Chem, 2010)
Activity calls are given as the source filed them. No cut-off for these calls is given here.

Columns and labels:
[1] = biological target: Estrogen receptor beta (Homo sapiens) (UniProt Q92731); test: Agonist activity at ERbeta expressed in HEK293 cells at 10 uM after 24 hrs by luciferase reporter gene assay relative to 3,17-beta-estradiol; format: functional, cell-based
In short: (§1)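 HEK293 cells (no endogenous ER) in phenol-free DMEM with 5% delipidated FBS were transfected for 4 h with 5 ng ERα or ERβ expression vector, 75 ng pERE2TATA-LUC reporter and 20 ng pCMVβ. Cells then received 10 μM compound, 10 nM E2 or vehicle (0.1% v/v) for 24 h. Luciferase was normalized to β-galactosidase and expressed as 100% × (test − vehicle)/(E2 − vehicle). Values are means of at least three independent transfections.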

[2] = biological target: T1, Estrogen receptor (Homo sapiens) (UniProt P03372); test: Agonist activity at ERalpha expressed in HEK293 cells at 10 uM after 24 hrs by luciferase reporter gene assay relative to 3,17-beta-estradiol; format: functional, cell-based; in short: as §1
T1 sequence (whole entry): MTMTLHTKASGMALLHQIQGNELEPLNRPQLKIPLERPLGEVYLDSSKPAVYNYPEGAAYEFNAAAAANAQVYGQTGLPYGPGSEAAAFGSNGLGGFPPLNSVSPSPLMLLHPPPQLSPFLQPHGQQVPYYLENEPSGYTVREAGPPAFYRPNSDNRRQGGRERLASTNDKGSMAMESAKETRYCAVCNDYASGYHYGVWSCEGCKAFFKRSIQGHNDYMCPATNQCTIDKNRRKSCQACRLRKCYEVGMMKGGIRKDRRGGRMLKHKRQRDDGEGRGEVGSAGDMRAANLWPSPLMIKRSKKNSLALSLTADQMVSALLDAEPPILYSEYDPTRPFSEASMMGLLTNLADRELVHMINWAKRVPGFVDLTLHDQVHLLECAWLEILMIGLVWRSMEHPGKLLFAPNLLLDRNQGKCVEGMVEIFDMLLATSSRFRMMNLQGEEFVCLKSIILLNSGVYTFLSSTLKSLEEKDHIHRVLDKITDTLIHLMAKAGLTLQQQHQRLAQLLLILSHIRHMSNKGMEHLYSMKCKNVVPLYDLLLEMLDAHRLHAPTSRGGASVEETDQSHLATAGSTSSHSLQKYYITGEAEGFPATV

Homo sapiens = organism: Homo sapiens; test: Selectivity ratio of relative binding affinity for human ERalpha to relative binding affinity for human ERbeta
In short: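 COS-1 cells in DMEM with 10% delipidated FBS were transfected for 24 h with human ERα or ERβ vector (pSG5-hERα/β). Cells were washed, lysed in 0.5 M NaOH at 56 °C for 15 min and counted by scintillation, with nonspecific binding subtracted.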

[3] = biological target: T1, Estrogen receptor (Homo sapiens); test: Induction of ERalpha-mediated pS2 gene expression in human MCF7 cells at 10 nM after 6 hrs by real-time quantitative PCR analysis relative to control; format: cell-based
In short: (§2)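 MCF-7 cells were grown overnight in phenol red-free DMEM with 5% charcoal-stripped FBS. They were then exposed to ligand at 10 nM final or to solvent for 6 h or 24 h. Total RNA was extracted and reverse-transcribed. pS2 mRNA was measured by TaqMan real-time qPCR with RPLPO as reference and reported as fold change relative to control.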

[4] = biological target: T1, Estrogen receptor (Homo sapiens); test: Induction of ERalpha-mediated pS2 gene expression in human MCF7 cells at 10 nM after 24 hrs by real-time quantitative PCR analysis; format: cell-based; in short: as §2
[5] = biological target: T1, Estrogen receptor (Homo sapiens); test: Antagonist activity at ERalpha in human MCF7 cells assessed as decrease in 3,17-beta-estradiol-induced pS2 gene expression at 1 uM after 24 hrs by real-time quantitative PCR analysis; format: functional, cell-based
In short: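 Competition format: MCF-7 cells were first grown overnight in phenol red-free DMEM with 5% charcoal-stripped FBS. They were then co-treated for 24 h with 10 nM E2 plus 1 μM compound. Total RNA was extracted and pS2 mRNA was quantified by TaqMan real-time qPCR, normalized to RPLPO.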

[6] = Selectivity for ERalpha over ERbeta
[7] = biological target: T1, Estrogen receptor (Homo sapiens); test: Induction of ERalpha-mediated pS2 gene expression in human MCF7 cells at 10 uM after 24 hrs by real-time quantitative PCR analysis; format: cell-based
[8] = biological target: T1, Estrogen receptor (Homo sapiens); test: Ratio of compound to 3,17-beta-estradiol binding affinity at ERalpha expressed in COS-1 cells

Estrogen receptor beta (Homo sapiens), sequence (Q92731 whole entry): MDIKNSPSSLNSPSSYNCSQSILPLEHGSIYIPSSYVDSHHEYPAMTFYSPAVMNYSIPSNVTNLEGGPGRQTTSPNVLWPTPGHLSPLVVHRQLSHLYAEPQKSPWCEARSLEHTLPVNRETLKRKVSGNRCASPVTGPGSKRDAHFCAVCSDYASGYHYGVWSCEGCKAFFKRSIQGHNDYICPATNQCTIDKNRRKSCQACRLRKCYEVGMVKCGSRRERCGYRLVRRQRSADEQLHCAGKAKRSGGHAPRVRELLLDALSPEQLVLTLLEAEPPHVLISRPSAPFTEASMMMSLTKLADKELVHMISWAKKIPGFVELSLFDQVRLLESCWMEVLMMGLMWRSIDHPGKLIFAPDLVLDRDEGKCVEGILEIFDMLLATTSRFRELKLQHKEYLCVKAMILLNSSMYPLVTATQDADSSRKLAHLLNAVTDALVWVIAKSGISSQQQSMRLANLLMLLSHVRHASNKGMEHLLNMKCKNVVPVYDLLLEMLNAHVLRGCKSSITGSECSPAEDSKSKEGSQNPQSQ

Row | SMILES | Activity [1] [%] | Activity [2] [%] | Ratio (Homo sapiens) | fold change (FC) [3] | Activity [4] | inhibition [5] [%] | Selectivity ratio [6] | Activity [7] | Ratio [8]
1 | Oc1ccc(CCCC2=NOC(c3ccccc3)C2)cc1 (single isomer, unassigned; 45a) | 44.7 | 104 | 157 | 1.8 | inactive | 32 | 2 | – | –
2 | Oc1ccc(CCCC2=NOC(c3ccccc3)C2)cc1 (single isomer, unassigned; 45b) | 77.1 | 65 | 41 | – | inactive | 27 | – | inactive | –
3 | CC1(c2ccccc2)CC(CCCc2ccc(O)cc2)=NO1 (single isomer, unassigned; 46a) | -0.9 | 14.4 | 13 | – | – | – | – | – | –
4 | O=C(CCCc1ccc(O)cc1)CC(O)c1ccccc1 (single isomer, unassigned; 50b) | 155 | 140 | 5 | – | Active | 29 | – | – | –

Next, values leading:

Row | Activity [1] [%] | Activity [2] [%] | Ratio (Homo sapiens) | fold change (FC) [3] | Activity [4] | inhibition [5] [%] | Selectivity ratio [6] | Activity [7] | Ratio [8] | SMILES
5 | 10.6 | 13.6 | 1 | – | – | – | – | – | – | CC1(c2ccccc2)CC(CCCc2ccc(O)cc2)=NO1 (single isomer, unassigned; 46b)
6 | 170 | 139 | 4 | – | inactive | 23 | – | inactive | 2 | O=C(CCCc1ccc(O)cc1)CC(O)c1ccccc1 (single isomer, unassigned; 50a)
7 | 17.2 | 11.5 | 1 | – | – | – | – | – | – | c1ccc(CCCC2=NOC(c3ccccc3)C2)cc1 (stereo in doubt; 43b)
